ChEMBL document CHEMBL3525900, “Pharmacokinetics, distribution, and metabolism of [14C]sunitinib in rats, monkeys, and humans” (Drug Metab Dispos, 2012)

Experiments:
[1] = Drug concentration in male Lister Hooded pigmented rat eye assessed as radioactivity per gram of tissue at 20 mg/kg administered as single dose via gastric gavage measured after 72 hrs by autoradiographic analysis; format: ADME, organism-based; parameters: dose 20 mg/kg, dosed compound name [14C]Sunitinib; settings: in vivo, po
[2] = Drug concentration in female Lister Hooded pigmented rat lymph node assessed as radioactivity per gram of tissue at 20 mg/kg administered as single dose via gastric gavage measured after 24 hrs by autoradiographic analysis; format: ADME, organism-based; parameters: dose 20 mg/kg, dosed compound name [14C]Sunitinib; settings: in vivo, po
Method in brief: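 Sprague Dawley (albino) and Lister Hooded (pigmented) rats, ca 7-8 weeks old, 179-310 g, acclimated 7 days. Single gavage dose of [14C]sunitinib L-malate (15 mg freebase/kg, 100 µCi/kg). One male and one female killed by CO2 per time point: albino at 3, 6, 24, 72, 168 h; pigmented at 24, 72, 168, 336 h. Carcasses frozen in solid CO2/hexane, 30 µm sagittal sections freeze-dried. Tissue radioactivity read by quantitative whole-body autoradiography against regression of standards, mean background subtracted.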

Rattus norvegicus [3] = experiment: Total drug recovery in female Sprague-Dawley rat at 15 mg/kg, po administered as single dose during 0 to 72 hrs by liquid scintillation counting; format: ADME, organism-based; parameters: dose 15 mg/kg, dosed compound name [14C]Sunitinib, route oral; settings: in vivo
Rattus norvegicus [4] = experiment: Tmax as total radioactivity in male Sprague-Dawley rat plasma at 15 mg/kg, po administered as single dose by LC/MS/MS analysis; format: ADME, organism-based; parameters: dose 15 mg/kg, dosed compound name [14C]Sunitinib, route oral; settings: in vivo
Spinal cord = experiment: Drug concentration in female albino rat spinal cord assessed as radioactivity per gram of tissue at 20 mg/kg administered as single dose via gastric gavage measured after 24 hrs by autoradiographic analysis; format: ADME, organism-based; parameters: dose 20 mg/kg, dosed compound name [14C]Sunitinib; settings: in vivo, po
Large intestine = experiment: Drug concentration in male albino rat large intestine assessed as radioactivity per gram of tissue at 20 mg/kg administered as single dose via gastric gavage measured after 6 hrs by autoradiographic analysis; format: ADME, organism-based; parameters: dose 20 mg/kg, dosed compound name [14C]Sunitinib; settings: in vivo, po
Spleen = experiment: Drug concentration in male Lister Hooded pigmented rat spleen assessed as radioactivity per gram of tissue at 20 mg/kg administered as single dose via gastric gavage measured after 168 hrs by autoradiographic analysis; format: ADME, organism-based; parameters: dose 20 mg/kg, dosed compound name [14C]Sunitinib; settings: in vivo, po
[5] = Drug concentration in male albino rat eye assessed as radioactivity per gram of tissue at 20 mg/kg administered as single dose via gastric gavage measured after 24 hrs by autoradiographic analysis; format: ADME, organism-based; parameters: dose 20 mg/kg, dosed compound name [14C]Sunitinib; settings: in vivo, po
[6] = Drug concentration in female albino rat thyroid gland assessed as radioactivity per gram of tissue at 20 mg/kg administered as single dose via gastric gavage measured after 6 hrs by autoradiographic analysis; format: ADME, organism-based; parameters: dose 20 mg/kg, dosed compound name [14C]Sunitinib; settings: in vivo, po
[7] = Drug concentration in female Lister Hooded pigmented rat uveal tract assessed as radioactivity per gram of tissue at 20 mg/kg administered as single dose via gastric gavage measured after 336 hrs by autoradiographic analysis; format: ADME, organism-based; parameters: dose 20 mg/kg, dosed compound name [14C]Sunitinib; settings: in vivo, po
Method in brief: (§1)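 Lister Hooded (pigmented) rats, ca 7-8 weeks old, acclimated 7 days, given [14C]sunitinib L-malate by gastric gavage at 20 mg/kg (15 mg freebase/kg, 100 µCi/kg). One male and one female killed by CO2 at 24, 72, 168 and 336 h. Carcasses frozen in solid CO2/hexane and embedded in frozen cellulose. 30 µm sagittal cryosections were freeze-dried. Tissue radioactivity measured by quantitative whole-body autoradiography against calibration standards, with background subtracted.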

Adrenal [8] = experiment: Drug concentration in male albino rat adrenal assessed as radioactivity per gram of tissue at 20 mg/kg administered as single dose via gastric gavage measured after 3 hrs by autoradiographic analysis; format: ADME, organism-based; parameters: dose 20 mg/kg, dosed compound name [14C]Sunitinib; settings: in vivo, po
Brain = experiment: Drug concentration in male Lister Hooded pigmented rat brain assessed as radioactivity per gram of tissue at 20 mg/kg administered as single dose via gastric gavage measured after 24 hrs by autoradiographic analysis; format: ADME, organism-based; parameters: dose 20 mg/kg, dosed compound name [14C]Sunitinib; settings: in vivo, po
Small intestine = experiment: Drug concentration in female albino rat small intestine assessed as radioactivity per gram of tissue at 20 mg/kg administered as single dose via gastric gavage measured after 72 hrs by autoradiographic analysis; format: ADME, organism-based; parameters: dose 20 mg/kg, dosed compound name [14C]Sunitinib; settings: in vivo, po
[9] = Drug concentration in male albino rat salivary gland assessed as radioactivity per gram of tissue at 20 mg/kg administered as single dose via gastric gavage measured after 3 hrs by autoradiographic analysis; format: ADME, organism-based; parameters: dose 20 mg/kg, dosed compound name [14C]Sunitinib; settings: in vivo, po
[10] = Drug concentration in male Lister Hooded pigmented rat lachrymal gland assessed as radioactivity per gram of tissue at 20 mg/kg administered as single dose via gastric gavage measured after 24 hrs by autoradiographic analysis; format: ADME, organism-based; parameters: dose 20 mg/kg, dosed compound name [14C]Sunitinib; settings: in vivo, po
Adrenal [11] = experiment: Drug concentration in female Lister Hooded pigmented rat adrenal assessed as radioactivity per gram of tissue at 20 mg/kg administered as single dose via gastric gavage measured after 336 hrs by autoradiographic analysis; format: ADME, organism-based; parameters: dose 20 mg/kg, dosed compound name [14C]Sunitinib; settings: in vivo, po; method in brief: as §1
Ovary = experiment: Drug concentration in female albino rat ovary assessed as radioactivity per gram of tissue at 20 mg/kg administered as single dose via gastric gavage measured after 72 hrs by autoradiographic analysis; format: ADME, organism-based, Female gonad; parameters: dose 20 mg/kg, dosed compound name [14C]Sunitinib; settings: in vivo, po
Method in brief: (§2)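 Sprague Dawley albino rats, ca 7-8 weeks old, dosed once by gastric gavage with [14C]sunitinib L-malate (15 mg freebase/kg, 100 µCi/kg). One male and one female killed by CO2 at 3, 6, 24, 72 and 168 h. Carcasses frozen in solid CO2/hexane, embedded and cut into 30 µm sagittal sections, then freeze-dried. Radioactivity quantified by whole-body autoradiography against standards by regression, background subtracted.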

Cynomolgus monkey [12] = experiment: Tmax as total radioactivity in male cynomolgus monkey plasma at 6 mg/kg, po administered as single dose by LC/MS/MS analysis; format: ADME, organism-based, Macaca fascicularis; parameters: dose 6 mg/kg, dosed compound name [14C]Sunitinib, route oral; settings: in vivo
[13] = Drug concentration in female albino rat pituitary gland assessed as radioactivity per gram of tissue at 20 mg/kg administered as single dose via gastric gavage measured after 6 hrs by autoradiographic analysis; format: ADME, organism-based; parameters: dose 20 mg/kg, dosed compound name [14C]Sunitinib; settings: in vivo, po; method in brief: as §2
[14] = Drug concentration in male albino rat skeletal muscle assessed as radioactivity per gram of tissue at 20 mg/kg administered as single dose via gastric gavage measured after 6 hrs by autoradiographic analysis; format: ADME, organism-based; parameters: dose 20 mg/kg, dosed compound name [14C]Sunitinib; settings: in vivo, po
Cynomolgus monkey [15] = experiment: Drug recovery in cage residue of female cynomolgus monkey at 6 mg/kg, po administered as single dose during 0 to 336 hrs by liquid scintillation counting; format: ADME, organism-based, Macaca fascicularis; parameters: dose 6 mg/kg, dosed compound name [14C]Sunitinib, route oral; settings: in vivo
[16] = Drug recovery in urine of male Sprague-Dawley rat at 15 mg/kg, po administered as single dose during 0 to 72 hrs by liquid scintillation counting; format: ADME, organism-based; parameters: dose 15 mg/kg, dosed compound name [14C]Sunitinib, route oral; settings: in vivo
Thymus [17] = experiment: Drug concentration in male albino rat thymus assessed as radioactivity per gram of tissue at 20 mg/kg administered as single dose via gastric gavage measured after 6 hrs by autoradiographic analysis; format: ADME, organism-based; parameters: dose 20 mg/kg, dosed compound name [14C]Sunitinib; settings: in vivo, po
Thymus [18] = experiment: Drug concentration in male Lister Hooded pigmented rat thymus assessed as radioactivity per gram of tissue at 20 mg/kg administered as single dose via gastric gavage measured after 168 hrs by autoradiographic analysis; format: ADME, organism-based; parameters: dose 20 mg/kg, dosed compound name [14C]Sunitinib; settings: in vivo, po
Kidney = experiment: Drug concentration in male albino rat kidney assessed as radioactivity per gram of tissue at 20 mg/kg administered as single dose via gastric gavage measured after 6 hrs by autoradiographic analysis; format: ADME, organism-based; parameters: dose 20 mg/kg, dosed compound name [14C]Sunitinib; settings: in vivo, po
Rattus norvegicus [19] = experiment: Drug recovery in cage residue of male Sprague-Dawley rat at 15 mg/kg, po administered as single dose during 0 to 72 hrs by liquid scintillation counting; format: ADME, organism-based; parameters: dose 15 mg/kg, dosed compound name [14C]Sunitinib, route oral; settings: in vivo
Rattus norvegicus [20] = experiment: AUC (0 to infinity) as total radioactivity in male Sprague-Dawley rat plasma at 15 mg/kg, po administered as single dose by LC/MS/MS analysis; format: ADME, organism-based; parameters: time infinity, dose 15 mg/kg, dosed compound name [14C]Sunitinib, route oral; settings: in vivo
Method in brief: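 Single dose of [14C]sunitinib L-malate as free base, 50 µCi/kg. IV dose was 5 mg/kg by tail vein in 5 females. Oral dose was 15 mg/kg by gavage in 3 females and 3 males. Total radioactivity was by scintillation counting. […] Cmax was read from raw data, t½ by log-linear regression, AUC by linear trapezoidal rule.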

Zone of skin = experiment: Drug concentration in male albino rat abdomen skin assessed as radioactivity per gram of tissue at 20 mg/kg administered as single dose via gastric gavage measured after 72 hrs by autoradiographic analysis; format: ADME, organism-based; parameters: dose 20 mg/kg, dosed compound name [14C]Sunitinib; settings: in vivo, po

CCN(CC)CCNC(=O)c1c(C)[nH]c(/[14CH]=C2\C(=O)Nc3ccc(F)cc32)c1C.O=C(O)C[C@H](O)C(=O)O
Radiolabel recovery [1]: 23.98 ugequiv
Radiolabel recovery [2]: 1.14 ugequiv
Radiolabel recovery (Rattus norvegicus [3]): 82.5%
Tmax (Rattus norvegicus [4]): 5 h
Radiolabel recovery (Spinal cord): 0.07 ugequiv
Radiolabel recovery (Large intestine): 5.38 ugequiv
Radiolabel recovery (Spleen): 0.06 ugequiv
Radiolabel recovery [5]: 0.08 ugequiv
Radiolabel recovery [6]: 11.23 ugequiv
Radiolabel recovery [7]: 323.3 ugequiv
Radiolabel recovery (Adrenal [8]): 25.22 ugequiv
Radiolabel recovery (Brain): 0.06 ugequiv
Radiolabel recovery (Small intestine): 0.08 ugequiv
Radiolabel recovery [9]: 17.24 ugequiv
Radiolabel recovery [10]: 0.94 ugequiv
Radiolabel recovery (Adrenal [11]): 0.66 ugequiv
Radiolabel recovery (Ovary): 0.09 ugequiv
Tmax (Cynomolgus monkey [12]): 8 h
Radiolabel recovery [13]: 20.88 ugequiv
Radiolabel recovery [14]: 2.3 ugequiv
Radiolabel recovery (Cynomolgus monkey [15]): 0.6%
Radiolabel recovery [16]: 8.5%
Radiolabel recovery (Thymus [17]): 6.43 ugequiv
Radiolabel recovery (Thymus [18]): 0.06 ugequiv
Radiolabel recovery (Kidney): 9.43 ugequiv
Radiolabel recovery (Rattus norvegicus [19]): 1.5%
AUC (Rattus norvegicus [20]): 82039 ng.Eq.hr/ml
Radiolabel recovery (Zone of skin): 0.27 ugequiv
